Variants at the floor of the assay were thinned out.
B1: tRNA (parent)
chain: GUUCCGUUGGCGUAAUGGUAACGCGUCUCCCUCCUAAGGAGAAGACUGCGGGUUCGAGUCCCGUACGGAACG

Variants of: B1
Test: yeast fitness relative to wild type (ratio to wild type); higher = fitter; tRNA-Arg(CCU), competitive growth, 37 C, YPD
Method in brief: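 Start and end populations of a pooled competition were compared by 100-nucleotide paired-end sequencing of gene amplicons. The Saccharomyces cerevisiae strains carried tRNA-Arg(CCU) gene variants at the native genomic locus, synthesised with a 3% per-site mutation rate at 69 sites, and competed in YPD at 37°C for 24 hours in six parallel replicates. Darwinian fitness relative to wild type was based on the change in genotype frequencies. Genotypes required ≥ 100 starting reads, and estimates < 0.5 were set to 0.5.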

Row | Variant | yeast fitness
1 | A15G A20G C49A C61U C62A G67C | ≤ 0.5
2 | A15C C33U C49U | ≤ 0.5
3 | A15C U16C A43C | ≤ 0.5
4 | A15G A21C U54G A65U | ≤ 0.5
5 | A15C G17C C31A G44C | ≤ 0.5
6 | A15G A37G G38A A45U | 0.507
7 | A15C G18A A20U | ≤ 0.5
8 | A15G A42C C49A | 0.527
9 | A15C C31U G68C | ≤ 0.5
10 | A15C U35A G50C A65C | 0.603
11 | A15G A20U G39A A69C | ≤ 0.5
12 | A15C A21C C34U A37U | ≤ 0.5
13 | A15C U16C A37C G50A U53A C61U | 0.58
14 | A15C A21G C22U U47C | ≤ 0.5
15 | A15C U64A | 0.74
16 | A15C U64C | 0.956
17 | A15G A69C | 0.999
18 | A15G C31G U47G C49G | 0.545
19 | A15G C31G U35C A37U A57U | ≤ 0.5
20 | A15C U59A A69C | ≤ 0.5
21 | A15C C46U U64C A70G | ≤ 0.5
22 | A15C C33U U47G C49U G52C G68A | ≤ 0.5
23 | A15G A21G G52C C62A | 0.616
24 | A15C A20C C33U C34U C61G | ≤ 0.5

Row | Variant | yeast fitness
25 | A15C U19A G39A | 0.519
26 | A15C A21U G23A | ≤ 0.5
27 | A15G C27A | 0.786
28 | A15G A21U G63A | 0.627
29 | A15C U16C C34G C46A C61U C66G | ≤ 0.5
30 | A15C U35G | 0.621
31 | A15C C29U A69C | ≤ 0.5
32 | A15C A21C C27G C62U | 0.534
33 | A15G C31G U35C A43C | 0.586
34 | A15C G23C G39C G63A A69C | ≤ 0.5
35 | A15C A36C G48A | 0.516
36 | A15C C30A A57G | ≤ 0.5
37 | A15G C24G G52A C66G G67A | ≤ 0.5
38 | A15G A21G | 1.02
39 | A15G A21C C34U C61U | ≤ 0.5
40 | A15C A42G C49A G56C G67U | ≤ 0.5
41 | A15G A37G C55A | ≤ 0.5
42 | A15C A36G G39C C55U C66U | ≤ 0.5
43 | A15G C27U U28C | 0.731
44 | A15C G17A C22U G23C G51A | 0.565
45 | A15G A21U A36U C49U G52C C62A G67A | ≤ 0.5
46 | A15C C27A G58A A70U | 0.525
47 | A14U U35C U53G C66G | ≤ 0.5
48 | A15C U35G A57G C66G | 0.56

Row | Variant | yeast fitness
49 | A15C C31A C34A | ≤ 0.5
50 | A15G A20U C60G | 0.542
51 | A15G A42C | 0.863
52 | A15C G38A U54A A57U | ≤ 0.5
53 | A15C C46U G50A | 0.711
54 | A15C C27A U32G | 0.709
55 | A15G A43U A69C | 0.8
56 | A15G A21U A37C G39C A57U C62U | ≤ 0.5
57 | A15C C31G C55A C66U | ≤ 0.5
58 | A15C C46U A69U | 0.814
59 | A15G C22G U35C A43U | 0.556
60 | A15G A20U C34A | ≤ 0.5
61 | A15G A20C C34A | ≤ 0.5
62 | A15C C27G | 0.571
63 | A15G C27A A43G | ≤ 0.5
64 | A15C A42G C49A | 0.605
65 | A15G A20G C49A C62U G63A | ≤ 0.5
66 | A15G C29G C33G | ≤ 0.5
67 | A15C A20G A65U A69G | ≤ 0.5
68 | A15C G17A A36G G38C U59C | ≤ 0.5
69 | A15G C24G U26A G52A G67A G68C | 0.561
70 | A15C C29A G41A A43C | ≤ 0.5
71 | A15G C30U C31A A36C | ≤ 0.5
72 | A15G A36G G44C | 0.659

Row | Variant | yeast fitness
73 | A15C C31A G50A | ≤ 0.5
74 | A15C G18A C24A C34U C46G | ≤ 0.5
75 | A15G A36G | 0.867
76 | A15G A36U | 0.679
77 | A15G C24G U32A G41A A69U | ≤ 0.5
78 | A15G | 0.987
79 | A15C | 0.904
80 | A15G A65G A70C | 0.714
81 | A15C C27U C31A | ≤ 0.5
82 | A15C U47A G52A | 0.576
83 | A15C G44C | 0.684
84 | A15C A37U | 0.624
85 | A14U U35G C62G | ≤ 0.5
86 | A15C G25C C29U U35C A43U A70U | ≤ 0.5
87 | A15G C22G A36U A40G U59A | ≤ 0.5
88 | A15G A20U U26C C29G U32A | 0.591
89 | A15G A20U A57U C60U | ≤ 0.5
90 | A15G C30G C49G A65U | ≤ 0.5
91 | A15C G56C U59C | ≤ 0.5
92 | A15C G68C | 0.633
93 | A15C G68U | 0.735
94 | A15C U19A C30U A37C G41A | ≤ 0.5
95 | A15C U16A | 0.628
96 | A15C U16C | 0.678

Row | Variant | yeast fitness
97 | A15C C34A G63C | ≤ 0.5
98 | A15C U19A G48A C62G U64C | ≤ 0.5
99 | A15C C46A | 0.86
100 | A15C C46U | 0.939
101 | A15C A36G | 0.888
102 | A15C G17A U28A | 0.675
103 | A15C G48A A57G | 0.536
104 | A15C C49G C55G | 0.668
105 | A15C U19A C24G C34G C46U C61A A70U | 0.639
106 | A15G A57U C60G G68C | ≤ 0.5
107 | A15C C29A C60G G68A | 0.609
108 | A15C C22A G25C U28A A36U A70G | ≤ 0.5
109 | A15G C29A A36G G39A | ≤ 0.5
110 | A15C A36U C61A | ≤ 0.5
111 | A15G A20G A21C C31U | ≤ 0.5
112 | A15C G25A | 1.02
113 | A15G A21G C29G A42G C55A | ≤ 0.5
114 | A15C C61U A69U | 0.571
115 | A15G C24G U26A G52A | 0.589
116 | A15G A20C C24G A57G | ≤ 0.5
117 | A15C G38C C49G G68C | ≤ 0.5
118 | A15G C27A C60G | ≤ 0.5
119 | A15C A36C G48A G67A | 0.541
120 | A15G A20C C29G G67A | ≤ 0.5

Row | Variant | yeast fitness
121 | A14U U64C | 0.71
122 | A15C C24G C34U A43G | ≤ 0.5
123 | A15C G67A | 0.698
124 | A15C A20G C31A U59C A69G | ≤ 0.5
125 | A15C G48A | 0.946
126 | A15C A43U C49G | 0.515
127 | A15C C31G G58A U59A A65U | ≤ 0.5
128 | A15G A40G | 0.758
129 | A15C G17A C22U G23C G51A A69C | 0.567
130 | A15G C29A A69C | 0.517
131 | A15G A40C G50A | ≤ 0.5
132 | A15G A36G A70C | 0.674
133 | A15C U16A G50A | ≤ 0.5
134 | A15G C24A G52A | ≤ 0.5
135 | A15C U28A | 0.622
136 | A15G A45U G48A | 0.636
137 | A15C A65G | 0.829
138 | A15C A20C A65U | ≤ 0.5
139 | A15G C29U C34A A42U | ≤ 0.5
140 | A15G A20G G48A | 0.738
141 | A15C A43C G58A | ≤ 0.5
142 | A15C A40G U53C | ≤ 0.5
143 | A15C A43C | 0.609
144 | A15C A20G C61U C62U A69G | 0.764

Row | Variant | yeast fitness
145 | A15C U16A C31G C34U A69U | ≤ 0.5
146 | A15G A42G G48A | 0.774
147 | A15G A20U C33A A36C A42U | ≤ 0.5
148 | A15G C24G C29U C34G U35C U54G G67C | ≤ 0.5
149 | A14U U54C C62U G68C | ≤ 0.5
150 | A15C A36G U47C C55A A69U | 0.538
151 | A15C C31A U59C A69G | ≤ 0.5
152 | A15C G17A G18A A36C C55U | ≤ 0.5
153 | A15C G18A | 0.74
154 | A15G C27G A36U G39C A69C | ≤ 0.5
155 | A15C A36U C49U A65C | ≤ 0.5
156 | A15C U26G U28C A37G G41A C49G C62U | ≤ 0.5
157 | A15C G38A A45G G52A C61G | 0.539
158 | A15G A57C C62A | ≤ 0.5
159 | A15G C31A G41C G56A G58C | ≤ 0.5
160 | A15C C33U U47G C49U G52C | ≤ 0.5
161 | A15C C31U U32C | 0.5
162 | A14U U47A G56A | ≤ 0.5
163 | A15C G58A C61G C62G | ≤ 0.5
164 | A15G A20C C24G | 0.626
165 | A15C U16C A43U A70G | 0.532
166 | A15C G25C C29U U35C A43U A57C G58A | ≤ 0.5
167 | A15C U19C A37C G51A G67C | ≤ 0.5

Reference: the RNAGym collection of RNA variant scans (doi:10.1126/science.aae0568)
